Source: ChEMBL document CHEMBL4261570, “Design, Synthesis and Preliminary Antimicrobial Evaluation of N-Alkyl Chain Tethered C-5 Functionalized Bis-Isatins” (Medchemcomm, 2017)
The source made the active and inactive calls. No cut-off for these calls is given here.

Tests used:
[1] = tested on: Trichomonas vaginalis; assay: Antiparasitic activity against Trichomonas vaginalis assessed as parasite growth inhibition at 50 uM after 24 hrs by hemacytometer relative to control; assay type: functional; settings: read-out: GI
Summary of the method: (§1)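 G3 strain cultured in TYM Diamond's medium in 15 mL tubes, with compound in DMSO. Controls were untreated and 0.1% DMSO. After 24 h, cells were counted by hemacytometer and normalized to the DMSO controls. Screening was at 50 μM. IC50 came from titrations of 5–40 μM with variable-slope regression, 4 independent trials on different days, and was then re-confirmed.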

[2] = tested on: Giardia intestinalis; assay: Antiparasitic activity against Giardia lamblia WB trophozoites assessed as parasite growth inhibition after 48 hrs by ATP bioluminescence-based CellTiter-Glo luminescent cell viability assay; assay type: functional, organism-based; settings: Giardia duodenalis
Summary of the method: (§2)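 Trophozoites kept axenically in TYI-S-33 with penicillin and streptomycin. Each well held 5000 trophozoites and was incubated 48 h at 37 °C under anaerobic conditions in a GasPak pouch. Read-out was CellTiter-Glo ATP luminescence. Controls were 0.5% DMSO vehicle and 30 μM metronidazole. Primary screen at 50 μM in duplicate; hits were those above 50% inhibition. EC50 came from triplicate 8-point series (0.39–50 μM) and dose-response curves.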

[3] = tested on: Escherichia coli; assay: Toxicity in Escherichia coli K-12 MG1655 at 100 uM measured after overnight incubation by disc diffusion method; assay type: organism-based, K-12 substr. MG1655; settings: in vivo
Summary of the method: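 Grown in Luria broth at 37 °C under aerobic conditions. Blank 6 mm discs were soaked 20 min at room temperature in a 100 μM working dilution in medium. Discs were placed on streaked agar alongside DMSO vehicle and antibiotic discs (levofloxacin, gentamicin), incubated overnight at 37 °C, and inhibition zones measured in mm.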

[4] = tested on: Limosilactobacillus reuteri; assay: Toxicity in Lactobacillus reuteri ATCC 23272 at 100 uM measured after overnight incubation by disc diffusion method; assay type: organism-based; settings: in vivo
Summary of the method: (§3)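 Grown in Lactobacilli MRS at 37 °C under anaerobic conditions. Blank 6 mm discs were soaked 20 min at room temperature in a 100 μM working dilution in medium. Discs were placed on streaked agar alongside DMSO vehicle and antibiotic discs (levofloxacin, gentamicin), incubated overnight at 37 °C, and zones of inhibition measured in mm.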

[5] = tested on: Entamoeba histolytica; assay: Antiparasitic activity against Entamoeba histolytica HM-1:IMSS trophozoites assessed as parasite growth inhibition at 50 uM after 48 hrs by ATP bioluminescence-based CellTiter-Glo luminescent cell viability assay relative to control; assay type: functional; settings: for inhibition of growth at 50 µM: read-out: GI; summary of the method: as §2
[6] = tested on: Lacticaseibacillus rhamnosus; assay: Toxicity in Lactobacillus rhamnosus ATCC 53103 at 100 uM measured after overnight incubation by disc diffusion method; assay type: organism-based, GG; settings: in vivo; summary of the method: as §3
[7] = tested on: Lactobacillus acidophilus; assay: Toxicity in Lactobacillus acidophilus ATCC 43560 at 100 uM measured after overnight incubation by disc diffusion method; assay type: organism-based; settings: in vivo; summary of the method: as §3
[8] = tested on: Trichomonas vaginalis; assay: Antiparasitic activity against Trichomonas vaginalis assessed as parasite growth inhibition after 24 hrs by hemacytometer; assay type: functional, organism-based; summary of the method: as §1
[9] = tested on: Giardia intestinalis; assay: Antiparasitic activity against Giardia lamblia WB trophozoites assessed as parasite growth inhibition at 50 uM after 48 hrs by ATP bioluminescence-based CellTiter-Glo luminescent cell viability assay relative to control; assay type: functional; settings: Giardia duodenalis; for inhibition of growth at 50 µM: read-out: GI; summary of the method: as §2
[10] = tested on: Aspergillus parasiticus; assay: Antifungal activity against Aspergillus parasiticus NRRL5862 assessed as fungal growth at 500 uM after 48 hrs by microtiter plate liquid bioassay (reference value: 100%); assay type: functional
Summary of the method: (§4)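 A. parasiticus grown at 35 °C on PDA. Liquid assay in RPMI 1640, 3 × 104 to 5 × 10^4 CFU per mL, triplicate wells, 35 °C. Compounds in DMSO (<2% in media). No-treatment wells carry matched DMSO. Wells scored visually 0–4 versus the no-treatment control: 0 clear, 1 25%, 2 50%, 3 75%, 4 no reduction. Scoring follows CLSI M38-A.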

[11] = tested on: Entamoeba histolytica; assay: Antiparasitic activity against Entamoeba histolytica HM-1:IMSS trophozoites assessed as parasite growth inhibition after 48 hrs by ATP bioluminescence-based CellTiter-Glo luminescent cell viability assay; assay type: functional, organism-based; summary of the method: as §2
[12] = tested on: Saccharomyces cerevisiae; assay: Antifungal activity against Saccharomyces cerevisiae BY4741 assessed as fungal growth at 500 uM after 48 hrs by microtiter plate liquid bioassay (reference value: 100%); assay type: functional
[13] = tested on: Saccharomyces cerevisiae; assay: Antifungal activity against Saccharomyces cerevisiae BY4741 assessed as fungal growth at 500 uM after 24 hrs by microtiter plate liquid bioassay (reference value: 100%); assay type: functional
[14] = tested on: Aspergillus parasiticus; assay: Antifungal activity against Aspergillus parasiticus NRRL5862 assessed as fungal growth at 500 uM after 24 hrs by microtiter plate liquid bioassay (reference value: 100%); assay type: functional; summary of the method: as §4
[15] = tested on: Saccharomyces cerevisiae; assay: Antifungal activity against Saccharomyces cerevisiae BY4741 assessed as decrease in fungal survival at 500 uM after 48 to 72 hrs by YPD plate-based assay; assay type: functional, organism-based
Summary of the method: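 At the end of the 500 μM SG-liquid microtiter assay, the entire well contents were spread onto YPD recovery plates. Plates were cultured a further 48 to 72 h at 30 °C to judge fungal survival.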

[16] = tested on: Naegleria fowleri; assay: Antiparasitic activity against Naegleria fowleri KUL trophozoites assessed as parasite growth inhibition after 48 hrs by ATP bioluminescence-based CellTiter-Glo luminescent cell viability assay; assay type: functional, organism-based
Summary of the method: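 Strain KUL trophozoites cultured axenically in Nelson's medium with 10% FBS at 37 °C. Each well held 10 000 trophozoites, incubated under aerobic conditions without the anaerobe pouch. Read-out was CellTiter-Glo luminescence. Positive control was 50 μM amphotericin B. Hits were serially diluted in triplicate, 8 points from 0.39 to 50 μM, and EC50 was taken from dose-response curves.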

| Compound | inhibition of growth at 50 µM [1] [%] | IC50 [2] [µM] | Activity [3] | Activity [4] | growth inhibition (GI) [5] | Activity [6] | Activity [7] | IC50 [8] [µM] | inhibition of growth at 50 µM [9] [%] | Activity [10] [%] | IC50 [11] [µM] | Activity [12] [%] | inhibition of growth at 50 µM [5] [%] | Activity [13] [%] | Activity [14] | Activity [15] | IC50 [16] [µM] | growth inhibition (GI) [9] |
| --- | --- | --- | --- | --- | --- | --- | --- | --- | --- | --- | --- | --- | --- | --- | --- | --- | --- | --- |
| O=C1C(=O)N(CCCN2C(=O)C(=O)c3cc(F)ccc32)c2ccccc21 | 100 | 28.8 | Non-Toxic | Non-Toxic | inactive | Non-Toxic | Non-Toxic | 12.5 | 100 |  |  |  |  |  |  |  |  |  |
| O=C1C(=O)N(CCCCCBr)c2ccccc21 | 71.4 |  | Non-Toxic | Non-Toxic |  | Non-Toxic | Non-Toxic |  | 25.8 | 100 | 23 | 50 | 100 | 0 | 75 - 100% |  |  |  |
| O=C1C(=O)N(CCCCCCBr)c2ccccc21 | 86.6 | 24.4 | Non-Toxic | Non-Toxic | inactive | Non-Toxic | Non-Toxic |  | 98.9 | 100 |  | 0 |  | 0 | 75 - 100% | inactive |  |  |
| Cc1ncc([N+](=O)[O-])n1CCO [METRONIDAZOLE] |  | 6.4 |  |  |  |  |  |  |  |  | 5 |  |  |  |  |  |  |  |
| O=C1C(=O)N(CCCCCN2C(=O)C(=O)c3cc(Cl)ccc32)c2ccccc21 | 100 | 23.9 | Non-Toxic | Non-Toxic |  | Non-Toxic | Non-Toxic |  | 100 |  |  |  | 100 |  |  |  | 14.8 |  |
| O=C1C(=O)N(CCCCCCCCBr)c2ccccc21 | 100 | 18.4 | Non-Toxic | Non-Toxic | inactive | Non-Toxic | Non-Toxic |  | 100 | 100 |  | 0 |  | 0 | 75 - 100% | inactive |  |  |
| O=C1C(=O)N(CCCCBr)c2ccccc21 | 89.8 |  | Non-Toxic | Non-Toxic |  | Non-Toxic | Non-Toxic |  | 20.9 | 100 |  | 50 | 8.47 | 0 | 75 - 100% |  | 14.5 |  |
| O=C1C(=O)N(CCN2C(=O)C(=O)c3cc(Cl)ccc32)c2ccccc21 | 78.8 |  | Non-Toxic | Non-Toxic |  | Non-Toxic | Non-Toxic | 15 | 3.82 | 100 |  | 50 | 73.6 | 25 | 100% |  | 28.3 |  |
| O=C1C(=O)N(CCBr)c2ccccc21 | 62.5 |  | Non-Toxic | Non-Toxic |  | Non-Toxic | Non-Toxic |  | 47.2 | 100 |  | 75 | 7.23 | 25 | 75 - 100% |  | 23.6 |  |
| O=C1C(=O)N(CCCN2C(=O)C(=O)c3cc(Br)ccc32)c2ccccc21 | 100 |  | Non-Toxic | Non-Toxic | inactive | Non-Toxic | Non-Toxic | 3.72 | 19.3 | 100 |  | 50 |  | 25 | 100% |  |  |  |
| O=C1C(=O)N(CCCCN2C(=O)C(=O)c3cc(Br)ccc32)c2ccccc21 | 100 |  | Non-Toxic | Non-Toxic | inactive | Non-Toxic | Non-Toxic | 25 |  |  |  |  |  |  |  |  |  | inactive |
| O=C1C(=O)N(CCCCCN2C(=O)C(=O)c3cc(F)ccc32)c2ccccc21 | 100 |  | Non-Toxic | Non-Toxic | inactive | Non-Toxic | Non-Toxic |  |  | 100 |  | 75 |  | 50 | 100% |  | 27.3 | inactive |
